PMC5689172 (Biochemistry and Biophysics Reports, 2016)
≈ marks a conversion by molar mass, not a printed value. Like-named read-outs stand apart in the source and are kept apart here.

Tests used:
[1] = system: B. cereus; test: Antimicrobial activity, agar dilution method; format: cell-based; details: Bacillus cereus
Method in brief: (§1)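 Test compound in DMSO, mixed with Mueller–Hinton broth, two-fold serially diluted, and incorporated into MH agar at final 0.25–256 μg/mL. Agar with 0.5% DMSO served as reagent control. Organisms were grown overnight in MH broth at 37 °C, diluted in normal saline to 0.5 McFarland (1.5×10⁸ CFU/mL), and inoculated onto plates. Plates were incubated at 37 °C for 24–48 h, then MIC was recorded.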

[2] = read-out: SOD (superoxide dismutase) activity IC50; cited from earlier work
[3] = system: S. marcescens ATCC 8100; test: Antimicrobial activity, agar dilution method; format: cell-based; details: Serratia marcescens, ATCC8100
Method in brief: as §1

[4] = system: S. cerevisiae ATCC 2601; test: Antimicrobial activity, agar dilution method; format: cell-based; details: Saccharomyces cerevisiae, ATCC2601
Method in brief: as §1

[5] = system: Gram-negative bacteria; test: Antimicrobial activity, agar dilution method, summarised over the group; format: cell-based
Method in brief: as §1

[6] = system: P. stutzeri ATCC 17587; test: Antimicrobial activity, agar dilution method; format: cell-based, Pseudomonas stutzeri; details: Stutzerimonas stutzeri, ATCC17587
Method in brief: as §1

[7] = system: E. faecalis ATCC 33186; test: Antimicrobial activity, agar dilution method; format: cell-based; details: Enterococcus faecalis, ATCC33186
Method in brief: as §1

[8] = system: C. freundii; test: Antimicrobial activity, agar dilution method; format: cell-based; details: Citrobacter freundii
Method in brief: as §1

[9] = system: M. morganii; test: Antimicrobial activity, agar dilution method; format: cell-based; details: Morganella morganii
Method in brief: as §1

[10] = system: S. Enteritidis; test: Antimicrobial activity, agar dilution method; format: cell-based; details: Salmonella enterica
Method in brief: as §1

[11] = system: L. monocytogenes; test: Antimicrobial activity, agar dilution method; format: cell-based; details: Listeria monocytogenes
Method in brief: as §1

[12] = system: M. luteus ATCC 10240; test: Antimicrobial activity, agar dilution method; format: cell-based; details: Micrococcus luteus, ATCC10240
Method in brief: as §1

[13] = system: MRC-5 cell line; details: read-out: Cytotoxicity IC50; MRC-5 cells, MTT; cited from earlier work
[14] = system: P. aeruginosa ATCC 27853; test: Antimicrobial activity, agar dilution method; format: cell-based, Pseudomonas aeruginosa
Method in brief: as §1

[15] = system: Gram-positive bacteria; test: Antimicrobial activity, agar dilution method, summarised over the group; format: cell-based
Method in brief: as §1

[16] = system: B. subtilis ATCC 6633; test: Antimicrobial activity, agar dilution method; format: cell-based; details: Bacillus subtilis, ATCC6633
Method in brief: as §1

[17] = system: S. dysenteriae; test: Antimicrobial activity, agar dilution method; format: cell-based; details: Shigella dysenteriae
Method in brief: as §1

[18] = system: S. aureus ATCC 25923; test: Antimicrobial activity, agar dilution method; format: cell-based; details: Staphylococcus aureus, ATCC25923
Method in brief: as §1

[19] = system: S. epidermidis ATCC 12228; test: Antimicrobial activity, agar dilution method; format: cell-based; details: Staphylococcus epidermidis, ATCC12228
Method in brief: as §1

[20] = system: P. shigelloides; test: Antimicrobial activity, agar dilution method; format: cell-based; details: Plesiomonas shigelloides
[21] = system: twenty-seven strains of microorganisms; format: cell-based; details: Saccharomyces cerevisiae
Method in brief: as §1

[22] = system: S. Choleraesuis ATCC 10708; test: Antimicrobial activity, agar dilution method; format: cell-based; details: Salmonella enterica, ATCC10708|CHOLERAESUIS
Method in brief: as §1

[23] = system: C. albicans ATCC 90028; test: Antimicrobial activity, agar dilution method; format: cell-based; details: Candida albicans, ATCC90028
Method in brief: as §1

[24] = system: E. faecalis ATCC 29212; test: Antimicrobial activity, agar dilution method; format: cell-based; details: Enterococcus faecalis, ATCC29212
Method in brief: as §1

[25] = system: S. aureus ATCC 29213; test: Antimicrobial activity, agar dilution method; format: cell-based; details: Staphylococcus aureus, ATCC29213
Method in brief: as §1

[26] = Antioxidant activity, DPPH radical scavenging assay; format: biochemical; details: read-out: RSA IC50, 30 min, 517 nm
Method in brief: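 Sample solution (test compound, 1 mg/mL in DMSO) was mixed with 0.1 mM DPPH in methanol and kept 30 min in the dark. Absorbance was read at 517 nm. Radical scavenging activity (%) = [1 − Abs(sample)/Abs(control)] × 100. α-Tocopherol was the positive control.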

[27] = system: S. putrefaciens ATCC 8071; test: Antimicrobial activity, agar dilution method; format: cell-based; details: Shewanella putrefaciens, ATCC8071
Method in brief: as §1

[28] = system: C. diphtheriae NCTC 10356; test: Antimicrobial activity, agar dilution method; format: cell-based; details: Corynebacterium diphtheriae, NCTC10356
Method in brief: as §1

[29] = system: K. pneumoniae ATCC 700603; test: Antimicrobial activity, agar dilution method; format: cell-based; details: Klebsiella pneumoniae, ATCC700603
Method in brief: as §1

[30] = system: E. coli ATCC 25922; test: Antimicrobial activity, agar dilution method; format: cell-based; details: Escherichia coli, ATCC25922
Method in brief: as §1

[31] = system: A. xylosoxidans ATCC 27061; test: Antimicrobial activity, agar dilution method; format: cell-based; details: Achromobacter xylosoxidans, ATCC27061
Method in brief: as §1

[32] = system: A. hydrophila; test: Antimicrobial activity, agar dilution method; format: cell-based; details: Aeromonas hydrophila
Method in brief: as §1

[33] = system: S. Typhimurium ATCC 13311; test: Antimicrobial activity, agar dilution method; format: cell-based; details: Salmonella enterica, ATCC13311|TYPHIMURIUM
Method in brief: as §1

[34] = Pseudomonas aeruginosa, ATCC27853

Oc1cccc2cccnc12 [8HQ (1), 8-Hydroxyquinoline]
MIC [1]: 13.8 µM (≈ 2 µg/mL) | IC50 [2]: 91.8 µM | MIC [3]: 220 µM (≈ 32 µg/mL) | MIC [4]: 13.8 µM (≈ 2 µg/mL) | MIC [5]: 110 to 882 µM (≈ 16 to 128 µg/mL) | MIC [5, 34]: 13.8 to 882 µM (≈ 2 to 128 µg/mL) | MIC [6]: 220 µM (≈ 32 µg/mL) | MIC [7]: 13.8 µM (≈ 2 µg/mL) | MIC [8]: 220 µM (≈ 32 µg/mL) | MIC [9]: 882 µM (≈ 128 µg/mL) | MIC [10]: 882 µM (≈ 128 µg/mL) | MIC [11]: 3.44 µM (≈ 0.499 µg/mL) | MIC [12]: 13.8 µM (≈ 2 µg/mL) | IC50 [13]: 6.27 µM | MIC ([14]; P. aeruginosa ATCC 27853, agar dilution): >1763.57 µM | MIC [14, 34]: > 1760 µM | MIC [15]: 3.44 to 13.8 µM (≈ 0.499 to 2 µg/mL) | MIC [16]: 6.89 µM (≈ 1 µg/mL) | MIC [17]: 220 µM (≈ 32 µg/mL) | MIC [18]: 6.89 µM (≈ 1 µg/mL) | MIC [19]: 6.89 µM (≈ 1 µg/mL) | MIC [20]: 13.8 µM (≈ 2 µg/mL) | MIC [21]: 3.44 to 13.8 µM (≈ 0.499 to 2 µg/mL) | MIC [22]: 882 µM (≈ 128 µg/mL) | MIC [23]: 13.8 µM (≈ 2 µg/mL) | MIC [24]: 13.8 µM (≈ 2 µg/mL) | MIC [25]: 6.89 µM (≈ 1 µg/mL) | IC50 [26]: 615 µM | MIC [27]: 220 µM (≈ 32 µg/mL) | MIC [28]: 13.8 µM (≈ 2 µg/mL) | MIC [29]: 882 µM (≈ 128 µg/mL) | MIC [30]: 220 µM (≈ 32 µg/mL) | MIC [31]: 55.1 µM (≈ 8 µg/mL) | MIC [32]: 110 µM (≈ 16 µg/mL) | MIC [33]: 220 µM (≈ 32 µg/mL)
